Measurements taken from ChEMBL document CHEMBL1147714, “1,3,5-Trisubstituted aryls as highly selective PPARdelta agonists” (Bioorg Med Chem Lett, 2006).

Legend:
[1] = target: T1, Peroxisome proliferator-activated receptor gamma (Homo sapiens, UniProt P37231); assay: Effect on human PPARgamma transactivation in 293T cells; type: functional, cell-based
T1 sequence (P37231 whole entry): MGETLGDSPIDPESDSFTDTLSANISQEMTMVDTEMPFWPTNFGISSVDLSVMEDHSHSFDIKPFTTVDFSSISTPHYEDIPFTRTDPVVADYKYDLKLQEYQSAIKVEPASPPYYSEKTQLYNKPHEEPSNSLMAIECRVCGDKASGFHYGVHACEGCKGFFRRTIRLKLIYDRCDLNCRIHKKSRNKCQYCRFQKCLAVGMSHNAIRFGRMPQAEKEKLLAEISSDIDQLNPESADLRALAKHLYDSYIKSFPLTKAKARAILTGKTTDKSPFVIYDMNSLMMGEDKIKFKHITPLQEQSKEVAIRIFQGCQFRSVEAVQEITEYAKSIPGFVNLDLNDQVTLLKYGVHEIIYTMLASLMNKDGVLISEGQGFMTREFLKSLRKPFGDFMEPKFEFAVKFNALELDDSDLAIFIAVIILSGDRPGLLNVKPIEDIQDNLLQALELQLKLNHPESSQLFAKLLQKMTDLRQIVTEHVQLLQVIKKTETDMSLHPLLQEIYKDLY

[2] = target: T2, Peroxisome proliferator-activated receptor delta (Homo sapiens, UniProt Q03181); assay: Effect on human PPARdelta transactivation in 293T cells; type: functional, cell-based
T2 sequence (Q03181 whole entry): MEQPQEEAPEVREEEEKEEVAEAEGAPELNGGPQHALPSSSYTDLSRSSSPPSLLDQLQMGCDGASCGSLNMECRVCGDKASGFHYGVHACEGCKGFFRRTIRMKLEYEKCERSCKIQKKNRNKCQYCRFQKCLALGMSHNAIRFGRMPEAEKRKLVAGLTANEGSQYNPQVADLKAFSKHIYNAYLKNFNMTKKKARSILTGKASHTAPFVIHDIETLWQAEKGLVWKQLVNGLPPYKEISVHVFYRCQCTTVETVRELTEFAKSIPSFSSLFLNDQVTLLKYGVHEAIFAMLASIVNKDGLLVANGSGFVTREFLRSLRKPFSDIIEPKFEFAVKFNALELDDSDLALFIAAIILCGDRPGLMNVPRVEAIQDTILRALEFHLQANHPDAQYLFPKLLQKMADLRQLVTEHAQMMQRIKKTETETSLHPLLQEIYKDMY

[3] = target: T3, Peroxisome proliferator-activated receptor alpha (Homo sapiens, UniProt Q07869); assay: Effect on human PPARalpha transactivation in 293T cells; type: functional, cell-based
T3 sequence (Q07869 whole entry): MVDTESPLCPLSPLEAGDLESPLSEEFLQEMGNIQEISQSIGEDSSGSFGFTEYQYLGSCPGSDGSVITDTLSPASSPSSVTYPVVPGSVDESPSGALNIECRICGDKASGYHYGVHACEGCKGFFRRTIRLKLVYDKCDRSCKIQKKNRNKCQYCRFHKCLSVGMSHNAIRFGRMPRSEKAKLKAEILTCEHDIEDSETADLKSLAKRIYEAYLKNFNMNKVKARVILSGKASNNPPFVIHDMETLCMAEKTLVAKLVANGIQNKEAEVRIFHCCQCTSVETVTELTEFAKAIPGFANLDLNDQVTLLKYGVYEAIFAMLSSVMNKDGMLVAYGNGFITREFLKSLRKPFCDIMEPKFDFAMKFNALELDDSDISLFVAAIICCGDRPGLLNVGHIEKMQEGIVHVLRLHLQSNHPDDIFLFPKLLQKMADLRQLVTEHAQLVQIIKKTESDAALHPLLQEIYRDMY
How it was run: (§1)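 293T cells transfected for 6 h (Fugene6) with a GAL4 DNA-binding domain–PPAR ligand-binding domain fusion plasmid and pG5-Luc reporter (5 GAL4-binding sites, TATA box, firefly luciferase). Compounds were then added at 1× final concentration in 1% DMSO for 18-20 h at 37 °C. Cells were lysed with Britelite for luciferase read-out.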

[4] = Half life in mouse at 10 mg/kg, po; type: ADME, organism-based; parameters: dose 10 mg/kg, route oral; conditions: in vivo
How it was run: (§2)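 Mice received a single oral dose of 10 mpk, given as a suspension in 0.5% CMC. Bioavailability, Cmax and half-life were obtained from this pharmacokinetic study.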

Liver microsomes [5] = assay: Stability in rat liver microsome; type: ADME
Liver microsomes [6] = assay: Stability in human liver microsome; type: ADME
Mus musculus = species: Mus musculus; assay: Stability in mouse liver microsome; type: ADME
[7] = Bioavailability in mouse at 10 mg/kg, po; type: ADME, organism-based; conditions: in vivo; how it was run: as §2
[8] = Cmax in mouse at 10 mg/kg, po; type: ADME, organism-based; parameters: dose 10 mg/kg, route oral; conditions: in vivo; how it was run: as §2
[9] = target: T4, Peroxisome proliferator-activated receptor gamma (Homo sapiens) (UniProt P37231); assay: Effect on human PPARgamma transactivation in 293T cells relative to rosiglitazone; type: functional, cell-based; how it was run: as §1
T4 sequence (whole entry): T1 sequence (P37231 whole entry)

Row | EC50 [1] [nM] | EC50 [2] [nM] | EC50 [3] [nM] | Compound | also measured
1 | > 10000 | 70 | > 10000 | Cc1ccc(-c2cc(COc3ccc(OCC(=O)O)c(C)c3)cc(-c3ccc(C(F)(F)F)cc3)c2)cc1 | –
2 | > 10000 | 110 | 1640 | O=C(O)COc1ccc(OCc2cc(-c3ccc(C(F)(F)F)cc3)cc(-c3ccc(C(F)(F)F)cc3)c2)cc1 | –
3 | > 10000 | 40 | > 10000 | Cc1cc(OCc2cc(-c3ccc(OC(F)(F)F)cc3)nc(-c3ccc(OC(F)(F)F)cc3)n2)ccc1OCC(=O)O | half-life [4]: 3 h; Stability (Liver microsomes [5]): Stable; Stability (Liver microsomes [6]): Stable; Stability (Mus musculus): Stable; bioavailability [7]: > 50%; Cmax [8]: > 4 µM
4 | > 10000 | 490 | > 10000 | Cc1cc(OCc2cc(-c3ccc(N(C)C)cc3)cc(-c3ccc(N(C)C)cc3)c2)ccc1OCC(=O)O | –
5 | > 10000 | 110 | > 10000 | COc1ccc(-c2cc(-c3ccc(OC)cc3)nc(COc3ccc(OCC(=O)O)c(C)c3)n2)cc1 | –
6 | > 10000 | 70 | 3330 | Cc1cc(OCC(=O)O)ccc1OCc1cc(-c2ccc(C(F)(F)F)cc2)cc(-c2ccc(C(F)(F)F)cc2)c1 | –
7 | > 10000 | 210 | > 10000 | COc1ccc(-c2cc(COc3ccc(OCC(=O)O)c(C)c3)nc(-c3ccc(OC)cc3)n2)cc1 | –
8 | > 10000 | > 10000 | > 10000 | COc1ccc(-c2ccc(COc3ccc(OCC(=O)O)c(C)c3)cc2-c2ccc(OC)cc2)cc1 | –
9 | > 10000 | 110 | > 10000 | Cc1cc(OCc2cc(-c3ccc(Cl)cc3)cc(-c3ccc(Cl)cc3)c2)ccc1OCC(=O)O | –
10 | 740 | 560 | > 10000 | Cc1cc(OCc2cc(-c3ccccc3)cc(-c3ccccc3)c2)ccc1OCC(=O)O | Efficacy [9]: 30%
11 | > 10000 | 540 | > 10000 | O=C(O)Cc1ccc(OCc2cc(-c3ccc(C(F)(F)F)cc3)cc(-c3ccc(C(F)(F)F)cc3)c2)c(Cl)c1 | –
12 | > 10000 | 30 | > 10000 | Cc1cc(OCc2cc(-c3ccc(OC(F)(F)F)cc3)cc(-c3ccc(OC(F)(F)F)cc3)c2)ccc1OCC(=O)O | –
13 | > 10000 | > 10000 | > 10000 | Cc1cc(OCc2ccc(-c3ccc(OC(F)(F)F)cc3)c(-c3ccc(OC(F)(F)F)cc3)c2)ccc1OCC(=O)O | –
14 | > 10000 | 160 | > 10000 | O=C(O)Cc1ccc(SCc2cc(-c3ccc(C(F)(F)F)cc3)cc(-c3ccc(C(F)(F)F)cc3)c2)c(Cl)c1 | –
15 | 1200 | 970 | > 10000 | O=C(O)COc1ccc(OCc2cc(-c3ccccc3)cc(-c3ccccc3)c2)cc1 | –
16 | > 10000 | 560 | > 10000 | Cc1cc(OCc2cc(-c3ccc(C(F)(F)F)cc3)cc(-c3cccc(C(F)(F)F)c3)c2)ccc1OCC(=O)O | –
17 | > 10000 | 350 | > 10000 | COc1ccc(-c2cc(COc3ccc(OCC(=O)O)c(C)c3)cc(-c3ccc(OC)cc3)c2)cc1 | –
18 | > 10000 | 90 | > 10000 | Cc1cc(OCc2nc(-c3ccc(OC(F)(F)F)cc3)cc(-c3ccc(OC(F)(F)F)cc3)n2)ccc1OCC(=O)O | –
19 | > 10000 | 70 | > 10000 | COc1ccc(-c2cc(COc3ccc(OCC(=O)O)c(C)c3)cc(-c3ccc(C(F)(F)F)cc3)c2)cc1 | –
20 | > 10000 | > 10000 | > 10000 | Cc1cc(OCc2ccc(-c3ccc(C(F)(F)F)cc3)c(-c3ccc(C(F)(F)F)cc3)n2)ccc1OCC(=O)O | –
21 | > 10000 | 60 | > 10000 | Cc1cc(OCc2cc(-c3ccc(OC(F)(F)F)cc3)cc(-c3ccc(C(F)(F)F)cc3)c2)ccc1OCC(=O)O | –

Row | Compound | EC50 [1] [nM] | EC50 [2] [nM] | EC50 [3] [nM] | also measured
22 | CC(C)(Oc1ccc(OCc2cc(-c3ccc(C(F)(F)F)cc3)cc(-c3ccc(C(F)(F)F)cc3)c2)cc1)C(=O)O | 370 | 50 | 730 | –
23 | Cc1cc(OCc2nc(-c3ccc(C(F)(F)F)cc3)cc(-c3ccc(C(F)(F)F)cc3)n2)ccc1OCC(=O)O | > 10000 | 40 | > 10000 | –
24 | Cc1cc(OCc2cc(-c3ccc(-c4ccccc4)cc3)cc(-c3ccc(C(F)(F)F)cc3)c2)ccc1OCC(=O)O | > 10000 | 60 | > 10000 | –
25 | Cc1cc(OCc2cc(-c3ccc(C(F)(F)F)cc3)cc(-c3ccc(C(F)(F)F)cc3)c2)ccc1OCC(=O)O | > 10000 | 10 | > 10000 | half-life [4]: 3 h; Stability (Liver microsomes [5]): Stable; Stability (Liver microsomes [6]): Stable; Stability (Mus musculus): Stable; bioavailability [7]: > 50%; Cmax [8]: > 4 µM
26 | Cc1cc(OCc2cc(-c3ccc(C(F)(F)F)cc3)nc(-c3ccc(C(F)(F)F)cc3)n2)ccc1OCC(=O)O | > 10000 | 30 | > 10000 | –
27 | Cc1cc(SCc2cc(-c3ccc(C(F)(F)F)cc3)cc(-c3ccc(C(F)(F)F)cc3)c2)ccc1OCC(=O)O | > 10000 | 30 | > 10000 | –
